# Legend:
# Type in all cases: functional
# Pseudomonas aeruginosa [1] = experiment: In Vitro antibacterial activity against (Pa G242) hyperpermeable Pseudomonas aeruginosa strain
# Procedure, shortened: (§1)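 Panel of standard ATCC strains plus modified strains: methicillin-resistant, hyperpermeable, β-lactamase-producing (TEM1, TEM2, SHV) and β-lactamase-lacking. MIC determined in Mueller Hinton 2 medium, inoculum 10⁴ cells/mL, incubated 24 h at 37 °C.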
# Pseudomonas aeruginosa [2] = experiment: In Vitro antibacterial activity against (Pa) Pseudomonas aeruginosa ATCC 27853; procedure, shortened: as §1
# Escherichia coli [3] = experiment: In Vitro antibacterial activity against (Ec DC2) hyperpermeable Escherichia coli strain; procedure, shortened: as §1
# Enterococcus faecalis = experiment: In Vitro antibacterial activity against (Ef) Enterococcus faecalis ATCC 29212; procedure, shortened: as §1
# Staphylococcus aureus [4] = experiment: In vitro antibacterial activity against Sa(II) Staphylococcus aureus ATCC 25923; procedure, shortened: as §1
# Escherichia coli [5] = experiment: In Vitro antibacterial activity against (Ec L) Escherichia coli […] strain; procedure, shortened: as §1
# Escherichia coli [6] = experiment: In Vitro antibacterial activity against (Ec TEM1) Escherichia coli […] strain; procedure, shortened: as §1
# Escherichia coli [7] = experiment: In Vitro antibacterial activity against (Ec) Escherichia coli ATCC 25922; procedure, shortened: as §1
# Staphylococcus aureus [8] = experiment: In vitro antibacterial activity against Sa(I) Staphylococcus aureus ATCC 29213
# Procedure, shortened: (§2)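 MIC was determined in Mueller Hinton 2 medium with an inoculum of 10⁴ cells/mL and incubation for 24 h at 37 °C. Strains: Sa(I) is S. aureus ATCC 29213; Sa MR(I) is a heterogeneous methicillin-resistant S. aureus; Sa MR(II) is a homogeneous methicillin-resistant S. aureus.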
# Staphylococcus aureus [9] = experiment: In vitro antibacterial activity against Sa MR(II) homogeneous methicillin resistant Staphylococcus aureus; procedure, shortened: as §2
# Escherichia coli [10] = experiment: In Vitro antibacterial activity against (Ec TEM2) Escherichia coli […] strain; procedure, shortened: as §1
# Staphylococcus aureus [11] = experiment: In vitro antibacterial activity against Sa MR(I) heterogeneous methicillin resistant Staphylococcus aureus; procedure, shortened: as §2
# Escherichia coli [12] = experiment: In Vitro antibacterial activity against (Ec SHV) Escherichia coli […] strain; procedure, shortened: as §1
# Pseudomonas aeruginosa [13] = experiment: In Vitro antibacterial activity against (Pa) hyperpermeable Pseudomonas aeruginosa […] strain; procedure, shortened: as §1
Structure (SMILES),MIC (Pseudomonas aeruginosa [1]),MIC (Pseudomonas aeruginosa [2]),MIC (Escherichia coli [3]),MIC (Enterococcus faecalis),MIC (Staphylococcus aureus [4]),MIC (Escherichia coli [5]),MIC (Escherichia coli [6]),MIC (Escherichia coli [7]),MIC (Staphylococcus aureus [8]),MIC (Staphylococcus aureus [9]),MIC (Escherichia coli [10]),MIC (Staphylococcus aureus [11]),MIC (Escherichia coli [12]),MIC (Pseudomonas aeruginosa [13])
C[C@@H](O)[C@H]1C(=O)N2C(C(=O)O)=C(CN3C[C@H](O)C[C@@H]3C(N)=O)S[C@H]12,2 µg/mL,> 64 µg/mL,2 µg/mL,32 µg/mL,0.25 µg/mL,2 µg/mL,2 µg/mL,2 µg/mL,0.25 µg/mL,8 µg/mL,2 µg/mL,0.25 µg/mL,2 µg/mL,0.5 µg/mL
C[C@@H](O)[C@H]1C(=O)N2C(C(=O)O)=C(CN3CCCC(C(N)=O)C3)S[C@H]12 (stereo partly drawn),4 µg/mL,> 64 µg/mL,4 µg/mL,32 µg/mL,0.06 µg/mL,8 µg/mL,4 µg/mL,4 µg/mL,0.06 µg/mL,2 µg/mL,4 µg/mL,0.12 µg/mL,4 µg/mL,1 µg/mL
C[C@@H](O)[C@H]1C(=O)N2C(C(=O)O)=C(CN(C)CC(=O)N(C)C)S[C@H]12,0.5 µg/mL,> 64 µg/mL,1 µg/mL,–,0.12 µg/mL,0.5 µg/mL,1 µg/mL,0.5 µg/mL,0.25 µg/mL,4 µg/mL,1 µg/mL,–,1 µg/mL,4 µg/mL
C[C@@H](O)[C@H]1C(=O)N2C(C(=O)O)=C(CN(C)CC(=O)NCC(N)=O)S[C@H]12,0.5 µg/mL,> 64 µg/mL,1 µg/mL,8 µg/mL,0.12 µg/mL,0.5 µg/mL,0.5 µg/mL,0.25 µg/mL,0.25 µg/mL,4 µg/mL,0.5 µg/mL,0.25 µg/mL,0.5 µg/mL,1 µg/mL
C[C@@H](O)[C@H]1C(=O)N2C(C(=O)O)=C(CN(CC(N)=O)CC(N)=O)S[C@H]12,0.25 µg/mL,> 64 µg/mL,0.25 µg/mL,> 64 µg/mL,0.06 µg/mL,0.25 µg/mL,0.25 µg/mL,0.12 µg/mL,0.12 µg/mL,1 µg/mL,0.25 µg/mL,0.25 µg/mL,0.5 µg/mL,0.5 µg/mL
C[C@@H](O)[C@H]1C(=O)N2C(C(=O)O)=C(CN(C)CC(=O)N3CCN(C)CC3)S[C@H]12,1 µg/mL,> 64 µg/mL,1 µg/mL,16 µg/mL,0.25 µg/mL,1 µg/mL,1 µg/mL,0.5 µg/mL,0.25 µg/mL,4 µg/mL,1 µg/mL,0.5 µg/mL,1 µg/mL,4 µg/mL
C[C@@H](O)[C@H]1C(=O)N2C(C(=O)O)=C(CN(C)C(CO)C(N)=O)S[C@H]12 (stereo partly drawn),1 µg/mL,> 64 µg/mL,1 µg/mL,4 µg/mL,0.06 µg/mL,0.5 µg/mL,1 µg/mL,0.12 µg/mL,0.12 µg/mL,8 µg/mL,1 µg/mL,0.25 µg/mL,2 µg/mL,8 µg/mL
C[C@@H](O)[C@H]1C(=O)N2C(C(=O)O)=C(CN3C[C@@H](O)C[C@@H]3C(N)=O)S[C@H]12,1 µg/mL,> 64 µg/mL,1 µg/mL,32 µg/mL,0.06 µg/mL,1 µg/mL,1 µg/mL,1 µg/mL,0.12 µg/mL,16 µg/mL,1 µg/mL,0.25 µg/mL,1 µg/mL,0.5 µg/mL
C[C@@H](O)[C@H]1C(=O)N2C(C(=O)O)=C(SCCNC=N)C[C@H]12 [IMIPENEM ANHYDROUS],0.25 µg/mL,1 µg/mL,0.5 µg/mL,0.5 µg/mL,0.015 µg/mL,0.12 µg/mL,0.25 µg/mL,0.12 µg/mL,0.015 µg/mL,0.25 µg/mL,0.25 µg/mL,0.12 µg/mL,0.25 µg/mL,0.25 µg/mL
C[C@@H](O)[C@H]1C(=O)N2C(C(=O)O)=C(CN3CCC[C@H]3C(=O)O)S[C@H]12,4 µg/mL,> 64 µg/mL,16 µg/mL,> 64 µg/mL,0.5 µg/mL,8 µg/mL,8 µg/mL,2 µg/mL,0.03 µg/mL,32 µg/mL,32 µg/mL,1 µg/mL,8 µg/mL,32 µg/mL
C[C@@H](O)[C@H]1C(=O)N2C(C(=O)O)=C(CN(C)CCC(N)=O)S[C@H]12,1 µg/mL,> 64 µg/mL,2 µg/mL,16 µg/mL,0.06 µg/mL,1 µg/mL,1 µg/mL,0.5 µg/mL,0.12 µg/mL,2 µg/mL,1 µg/mL,0.12 µg/mL,1 µg/mL,2 µg/mL
C[C@@H](O)[C@H]1C(=O)N2C(C(=O)O)=C(CN3CC3C(N)=O)S[C@H]12 (stereo partly drawn),2 µg/mL,> 64 µg/mL,4 µg/mL,16 µg/mL,0.25 µg/mL,4 µg/mL,2 µg/mL,2 µg/mL,0.5 µg/mL,8 µg/mL,2 µg/mL,0.25 µg/mL,4 µg/mL,1 µg/mL
C[C@@H](O)[C@H]1C(=O)N2C(C(=O)O)=C(CN3CCCCC3C(N)=O)S[C@H]12 (stereo partly drawn),1 µg/mL,> 64 µg/mL,1 µg/mL,16 µg/mL,0.06 µg/mL,1 µg/mL,1 µg/mL,1 µg/mL,0.12 µg/mL,2 µg/mL,2 µg/mL,0.12 µg/mL,2 µg/mL,4 µg/mL
COC(=O)[C@@H]1CCCN1CC1=C(C(=O)O)N2C(=O)[C@H]([C@@H](C)O)[C@H]2S1,8 µg/mL,> 64 µg/mL,2 µg/mL,8 µg/mL,0.12 µg/mL,4 µg/mL,8 µg/mL,4 µg/mL,0.25 µg/mL,4 µg/mL,8 µg/mL,0.25 µg/mL,8 µg/mL,4 µg/mL
C[C@@H](O)[C@H]1C(=O)N2C(C(=O)O)=C(CN3C[C@@H](O)C[C@H]3C(N)=O)S[C@H]12,2 µg/mL,> 64 µg/mL,2 µg/mL,16 µg/mL,0.12 µg/mL,2 µg/mL,1 µg/mL,0.5 µg/mL,0.25 µg/mL,8 µg/mL,2 µg/mL,0.25 µg/mL,2 µg/mL,0.5 µg/mL
C[C@@H](O)[C@H]1C(=O)N2C(C(=O)O)=C(COC(N)=O)S[C@H]12 [RITIPENEM],1 µg/mL,> 64 µg/mL,1 µg/mL,2 µg/mL,0.06 µg/mL,1 µg/mL,1 µg/mL,0.5 µg/mL,0.12 µg/mL,2 µg/mL,1 µg/mL,0.12 µg/mL,1 µg/mL,0.5 µg/mL
CCCCOC(=O)CN(C)CC1=C(C(=O)O)N2C(=O)[C@H]([C@@H](C)O)[C@H]2S1,> 64 µg/mL,> 64 µg/mL,1 µg/mL,8 µg/mL,0.25 µg/mL,> 64 µg/mL,> 64 µg/mL,32 µg/mL,0.5 µg/mL,16 µg/mL,> 64 µg/mL,0.5 µg/mL,> 64 µg/mL,> 64 µg/mL
C[C@@H](O)[C@H]1C(=O)N2C(C(=O)O)=C(CN3CCC(C(N)=O)CC3)S[C@H]12,2 µg/mL,> 64 µg/mL,2 µg/mL,16 µg/mL,0.015 µg/mL,2 µg/mL,2 µg/mL,2 µg/mL,0.06 µg/mL,2 µg/mL,2 µg/mL,0.12 µg/mL,2 µg/mL,1 µg/mL
CCN(CC(N)=O)CC1=C(C(=O)O)N2C(=O)[C@H]([C@@H](C)O)[C@H]2S1,0.5 µg/mL,> 64 µg/mL,1 µg/mL,–,0.06 µg/mL,0.5 µg/mL,0.5 µg/mL,0.5 µg/mL,0.06 µg/mL,2 µg/mL,1 µg/mL,–,1 µg/mL,2 µg/mL
C[C@@H](O)[C@H]1C(=O)N2C(C(=O)O)=C(CN(C)C(Cc3ccccc3)C(N)=O)S[C@H]12 (stereo partly drawn),–,> 64 µg/mL,1 µg/mL,4 µg/mL,0.015 µg/mL,> 64 µg/mL,32 µg/mL,16 µg/mL,0.12 µg/mL,2 µg/mL,> 64 µg/mL,0.12 µg/mL,–,> 64 µg/mL
C[C@H](C(N)=O)N(C)CC1=C(C(=O)O)N2C(=O)[C@H]([C@@H](C)O)[C@H]2S1,0.25 µg/mL,> 64 µg/mL,2 µg/mL,2 µg/mL,0.06 µg/mL,0.12 µg/mL,0.25 µg/mL,0.12 µg/mL,0.03 µg/mL,2 µg/mL,0.25 µg/mL,0.06 µg/mL,1 µg/mL,2 µg/mL

# — ChEMBL document CHEMBL1128718, “2-Substituted penems with amino acid-related side chains: synthesis and antibacterial activity of a new series of beta-lactam antibiotics” (1995)
